# Screening data deposited in PubChem BioAssay by several laboratories.
# SENP1 FRET inh: inhibitors of human SENP1 SUMO protease catalytic domain; Q9P0U3; recombinant SENP1 catalytic domain, CyPet-SUMO1-YPet FRET cleavage; inhibition, % at 10 µM; hit rate 0.21% among 360,000; AID 624204;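 active = inhibition at least 30% at 10 µM, raw YFP signal under a set limit, fluorescence ratio 0.5 to 1.5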;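 also: 0% = enzyme with DMSO and 100% = no enzyme wells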
# Target sequence (Q9P0U3 419-644 limits assumed): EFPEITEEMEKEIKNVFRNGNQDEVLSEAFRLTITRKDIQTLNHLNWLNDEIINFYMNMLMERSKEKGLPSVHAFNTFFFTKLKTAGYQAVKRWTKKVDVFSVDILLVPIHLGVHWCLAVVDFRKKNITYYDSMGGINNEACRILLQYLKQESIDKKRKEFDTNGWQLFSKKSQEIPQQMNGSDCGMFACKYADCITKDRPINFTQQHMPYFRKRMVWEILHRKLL
#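 system = hSENP1 catalytic domain, recombinant | reagent = SFCypet-SUMO1-SFYpet substrate at 25 nM | doses = one dose per compound, 10 µM, 0.5% DMSO | incubation = enzyme reaction for 50 min at room temperature, dark | measured by = FRET, CFP and YFP emission | controls = no-enzyme low, enzyme-DMSO high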
# SENP8 block-1: SENP8 protease inhibition. hit rate 1.2% among 330,000. AID 2540. inhibition, % at 10 µM. purified SENP8, Z-RLRGG-aminoluciferin cleavage, luminescence. Q96LD8; in the data active = inhibition above about 50%
# SENP7 block: SENP7 protease inhibition | inhibition, % at 5 µM | hit rate 1.5% among 330,000 | recombinant SENP7, Z-RLRGG-aminoluciferin luminescence, 40 min | Q9BQF6;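 active = inhibition above about 50% at the single test dose, limit read from the data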;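 also: plate controls were DMSO with enzyme for no effect and no enzyme buffer wells for full effect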
# HSP90 refold inh: HSP90 refolding inhibition in rabbit reticulocyte lysate; luciferase refolding luminescence, 3 h; inhibition, % at 5.6 µM; hit rate 0.91% among 290,000; AID 1789;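 active = inhibition above the screen-wide mean plus 3 SD, computed separately per campaign, cut at about 16% in these data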;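 also: 0% = DMSO wells and 100% = 60 µM geldanamycin wells; inhibitors lower the luminescence because luciferase stays unfolded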
# SENP8 block-2: SENP8 (human) protease inhibition. Q96LD8. inhibition, % at 20 µM. recombinant SENP8, Nedd8 substrate fluorescence. hit rate 0.64% among 360,000; in the data active = inhibition mostly above about 40%, no sharp cut-off; inactive = mostly below about 27%
# SENP6 block: SENP6 protease inhibition; hit rate 1.8% among 330,000; inhibition, % at 10 µM; Recombinant SENP6 catalytic domain, aminoluciferin luminescence;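 active = inhibition above about 50% at the single tested dose, limit read from the data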;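 also: plate controls were DMSO wells with enzyme for no effect and DMSO wells lacking enzyme for full effect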
# Target sequence (Q9GZR1 628-1112 limits assumed): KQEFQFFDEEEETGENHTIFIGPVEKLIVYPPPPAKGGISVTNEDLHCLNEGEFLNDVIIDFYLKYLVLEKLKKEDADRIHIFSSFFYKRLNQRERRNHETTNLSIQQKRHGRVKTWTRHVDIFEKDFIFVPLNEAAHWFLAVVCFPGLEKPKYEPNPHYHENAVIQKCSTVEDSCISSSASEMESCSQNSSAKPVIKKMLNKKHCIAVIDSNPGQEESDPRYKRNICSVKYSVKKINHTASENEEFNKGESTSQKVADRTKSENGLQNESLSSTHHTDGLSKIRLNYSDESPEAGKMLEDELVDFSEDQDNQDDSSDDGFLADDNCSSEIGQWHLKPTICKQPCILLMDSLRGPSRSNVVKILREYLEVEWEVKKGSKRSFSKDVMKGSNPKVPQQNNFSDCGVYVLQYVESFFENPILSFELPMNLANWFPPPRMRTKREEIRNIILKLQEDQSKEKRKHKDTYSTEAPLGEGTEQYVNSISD
# SENP8 confirm: confirmation of human SENP8 protease inhibitors. shares compounds with SENP7 block. Recombinant SENP8, Z-RLRGG-aminoluciferin luminescence, 60 min. inhibition, % at 12.5 µM. hit rate 40% among 6,200;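 active = mean inhibition across replicates above about 50%, limit read from the data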
# SENP6 confirm: confirmation of human SENP6 protease inhibitors | recombinant SENP6, Z-RLRGG-aminoluciferin luminescence | inhibition, % at 12.5 µM | hit rate 58% among 6,200 | AID 488915 | shares compounds with SENP7 block
# SENP7 conf: confirmation of human SENP7 protease inhibitors; shares compounds with SENP7 block; recombinant SENP7, Z-RLRGG-aminoluciferin luminescence, 40 min; inhibition, % at 12.5 µM; hit rate 69% among 6,200; AID 488917
# Casp3 select: caspase-3 inhibition (SENP selectivity assay); shares compounds with SENP7 block; purified caspase-3, Z-DEVD-aminoluciferin luminescence, 60 min; inhibition, % at 12.5 µM; hit rate 60% among 6,200; AID 488918;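 active = mean inhibition above about 50%, limit read from the data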;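 also: plate controls were enzyme with DMSO for no effect and wells without caspase-3 for full effect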
# Luc interf: luminescence interference (SENP counter-screen); shares compounds with SENP7 block; Pre-incubated SENP8/Z-RLRGG-aminoluciferin, luciferase luminescence interference; inhibition, % at 12.5 µM; hit rate 39% among 6,200; AID 488919;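 active = mean inhibition above about 50% when retested at one dose, limit read from the data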;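 also: plate controls were DMSO wells with completed reaction for no effect and substrate without enzyme for full effect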
# Starred values were filed as active, the others as inactive; · = not tested or not shown. Only some compounds are listed: those with a hit (about 2.9% of all), similar ones and a draw of the others.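 The calls were made as follows, unless noted: active = mean inhibition above about 50% in the one-dose retest (limit read from the data); inactive = the rest.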
SMILES,SENP1 FRET inh,SENP8 block-1,SENP7 block,HSP90 refold inh,SENP8 block-2,SENP6 block,SENP8 confirm,SENP6 confirm,SENP7 conf,Casp3 select,Luc interf
O=C(NCc1ccccc1)c1ccc(NC(=O)C2CCC2)cc1,0.3,·,·,·,10.2,·,·,·,·,·,·
CCc1ccc(C(=O)Nn2c(C)nc3ccccc3c2=O)cc1,0.2,3.4,1.8,1.4,7.7,-35.8,·,·,·,·,·
O=C1/C(=C/c2ccc(Cl)cc2)NC(=S)N1Cc1cccnc1,-112.7,-6.4,2.0,-4.1,17.5,-17.5,·,·,·,·,·
CCC(=O)N1N=C(c2ccc(Cl)cc2)CC1c1ccco1 (stereo not given),-0.5,-3.9,1.0,8.9,6.4,-3.8,·,·,·,·,·
CCOC(=O)c1cc2c(c(-c3ccccc3)n1)[C@@H](CCO)N(S(=O)(=O)C(C)(C)C)C2,-0.6,·,·,·,8.6,·,·,·,·,·,·
Oc1ccc(-c2csc(Nc3ccccn3)n2)c(O)c1,3.9,41.6,35.7,-0.8,4.9,71.2*,52.8*,67.5*,89.1*,15.5,81.5*
CN(C)S(=O)(=O)Nc1ccccc1F,0.2,6.8,4.4,-1.8,9.7,-6.4,·,·,·,·,·
Cc1cccc(NC(=S)NNC(=O)c2sccc2C)c1,-1.5,43.4,64.6*,0.3,-13.9,82.9*,56.3*,56.1*,74.9*,67.4*,63.5*
O=C(Nc1ccc(-n2cnnn2)cc1)c1cn2ccccc2n1,28.2,-5.3,32.9,-1.3,-66.7,24.7,·,·,·,·,·
CCCn1c(CCC(=O)O)nc2cc(S(=O)(=O)N3CCCC3)ccc21,-8.8,-1.1,1.3,-0.5,-5.8,-11.6,·,·,·,·,·
COc1ccc(/C=C2\SC(=S)N(CCC(=O)Nc3cccc(C(=O)O)c3)C2=O)cc1,-22.8,53.2*,6.3,-5.3,25.2,61.9*,35.3,32.7,21.3,21.4,14.7
O=C(O)c1ccc(-c2noc(-c3cccc(F)c3)n2)cc1,-1.0,95.1*,95.8*,·,7.5,97.2*,98.1*,98.6*,101.3*,97.2*,95.0*
Cc1c(C(=O)O)cnc2cc(-c3ccc(Cl)cc3)nn12,-0.1,82.2*,82.5*,-5.5,-374.4,90.7*,89.2*,88.0*,99.6*,92.9*,87.3*
Cc1ccc2nc(-c3ccc(NC(=O)CSCC(=O)O)cc3)sc2c1,-4.7,65.4*,31.6,0.1,-413.4,82.3*,-5.6,65.6*,88.1*,55.4*,68.1*
O=C(Oc1ccc2ccccc2c1Cl)N1CCCCCC1,0.2,54.0*,53.3*,5.0,20.0,75.9*,71.1*,69.9*,86.7*,44.7,37.0
CC(C)OCCCNC1=C(Cl)C(=O)c2ccccc2C1=O,1.8,22.5,16.6,6.4,68.2*,62.5*,25.2,51.2*,14.6,17.9,15.2
COC(=O)c1ccc(-c2ccc(F)cc2)nc1C,-0.6,34.7,52.7*,-2.3,28.5,61.5*,-12.9,28.8,77.0*,41.3,3.3
COc1ccc(C(=O)c2[nH]c(N)c(C(=O)NCCc3c[nH]c4ccccc34)c2-c2ccc(Br)cc2)cc1,-18.0,·,·,·,-6.6,·,·,·,·,·,·
O=C(Nc1ccc(N2CCN(C(=O)c3ccc(Cl)cc3)CC2)cc1)c1ccc2c(c1)OCCO2,0.6,-9.0,0.0,2.9,7.9,-11.4,·,·,·,·,·
CCCNC(=O)[C@@H]1CCCN1C(=O)[C@@H]1Cc2ccccc2CN1,-1.5,10.1,1.2,2.6,11.6,11.0,·,·,·,·,·
Cc1cccc2sc(NC(=O)c3ccc(NS(=O)(=O)c4cccs4)cc3)nc12,-0.9,69.8*,45.2,-8.2,-326.4,86.2*,2.0,81.1*,6.1,30.6,26.4
O=C(/C=C/c1ccc(Cl)cc1Cl)N1CCc2ccccc21,-0.5,51.2*,91.6*,-3.8,11.0,69.6*,35.1,31.1,25.7,64.0*,12.6
O=S1(=O)CC(N2CC=CC2)CN1Cc1cn(Cc2ccc(Cl)cc2)nn1 (stereo not given),3.4,·,·,·,11.3,·,·,·,·,·,·
Cc1ccc(S(=O)(=O)Nc2ccc3ccccc3c2[N+](=O)[O-])cc1,-0.1,·,·,·,7.8,·,·,·,·,·,·
O=C(Nc1ccc(-c2cn3ccsc3n2)cc1)c1ccc(F)c(S(=O)(=O)N2CCOCC2)c1,-0.1,1.7,-3.4,5.0,-0.3,0.1,·,·,·,·,·
SMILES,SENP1 FRET inh,SENP8 block-1,SENP7 block,HSP90 refold inh,SENP8 block-2,SENP6 block,SENP8 confirm,SENP6 confirm,SENP7 conf,Casp3 select,Luc interf
O=C(Nc1ccc(OCc2ccccc2)cc1)Nc1ccccc1C(=O)NCCCN1CCOCC1,-1.5,95.4*,97.2*,0.8,-4.3,95.1*,98.5*,99.5*,103.4*,97.9*,88.3*
COc1ccc(-c2cn3c4c(sc3n2)CCCC4)cc1,0.4,45.5,53.0*,14.9,16.7,57.4*,69.3*,68.5*,88.6*,54.0*,39.3
c1ccc(-c2nc(-c3ccc(-c4ccon4)s3)no2)cc1,-2.5,39.7,80.0*,3.9,-69.5,55.0*,25.1,25.8,20.2,18.8,18.2
O=C1/C(=C\c2ccc(O)c(O)c2)SC(=S)N1Cc1ccccc1,-26.4,46.6,-7.8,1.1,36.4*,54.7*,69.6*,68.9*,71.8*,18.4,49.4
COc1cc(/C=C(\C(=O)O)c2ccc(S(=O)(=O)N3CCCC3)s2)ccc1OCCC(C)C,-38.8,·,·,·,-267.3,·,·,·,·,·,·
O=[N+]([O-])c1ccc(NN=Cc2ccccc2O)nc1,-33.3,·,·,·,-197.5,·,·,·,·,·,·
CC(C)c1ccc(-c2nnn(CCC(=O)O)n2)cc1,3.7,71.0*,26.1,3.9,19.2,58.9*,-6.3,68.5*,83.6*,21.2,22.3
CSc1cccc(NC(=O)/C=C/c2ccccc2)c1,-0.1,16.2,49.3,-4.8,14.7,50.6*,57.1*,53.9*,81.4*,28.3,65.4*
CN(C)c1ncnc2c1ncn2[C@H]1CN(Cc2cccnc2)C[C@@H](CO)O1,-2.8,·,·,·,10.8,·,·,·,·,·,·
COCCNC(=O)CN(C(=O)c1ccc(N2CCCC2)nc1)c1ccccc1,3.5,-5.4,5.9,-4.3,-2.7,-7.1,·,·,·,·,·
COCC(=O)Nc1cc(C(=O)NCCc2ccccc2)ccc1Cl,2.3,-1.3,-0.4,13.0,6.0,4.1,·,·,·,·,·
CCOC(=O)/C(=C/Nc1ccc(F)cc1)[N+](=O)[O-],3.3,-2.2,11.6,2.2,5.2,7.9,·,·,·,·,·
Cc1cccc(/N=C/c2sc3ccccc3c2O)n1,-38.1,61.7*,90.2*,6.2,-359.3,79.9*,44.5,44.1,15.4,15.2,12.5
CCc1ccc(-c2nc(-c3ccncc3)no2)cc1,-0.9,80.0*,89.7*,-0.3,26.3,87.1*,84.1*,88.0*,97.0*,80.4*,66.6*
